Tests used:
Settings in all cases: stereoisomer not certain
[1] = target: T1, UniProt Q8VF43
T1 sequence (whole entry): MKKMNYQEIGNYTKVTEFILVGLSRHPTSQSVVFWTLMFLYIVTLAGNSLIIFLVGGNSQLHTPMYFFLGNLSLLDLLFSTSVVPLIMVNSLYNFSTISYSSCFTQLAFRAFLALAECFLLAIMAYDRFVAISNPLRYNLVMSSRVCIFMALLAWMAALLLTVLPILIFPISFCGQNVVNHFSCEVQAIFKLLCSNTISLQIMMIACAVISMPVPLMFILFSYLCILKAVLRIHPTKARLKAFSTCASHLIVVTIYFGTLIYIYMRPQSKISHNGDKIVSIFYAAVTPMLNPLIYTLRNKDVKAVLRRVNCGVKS
In short: (§1)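 Assay methods differ from source to source, frequently being transient luciferase assays in mammalian cell lines. For each receptor–molecule pair, the label responsive (active) applies when the original authors judged the measured signal statistically different from baseline, and non-responsive (inactive) applies otherwise.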

[2] = target: T2, UniProt Q8VF52
T2 sequence (whole entry): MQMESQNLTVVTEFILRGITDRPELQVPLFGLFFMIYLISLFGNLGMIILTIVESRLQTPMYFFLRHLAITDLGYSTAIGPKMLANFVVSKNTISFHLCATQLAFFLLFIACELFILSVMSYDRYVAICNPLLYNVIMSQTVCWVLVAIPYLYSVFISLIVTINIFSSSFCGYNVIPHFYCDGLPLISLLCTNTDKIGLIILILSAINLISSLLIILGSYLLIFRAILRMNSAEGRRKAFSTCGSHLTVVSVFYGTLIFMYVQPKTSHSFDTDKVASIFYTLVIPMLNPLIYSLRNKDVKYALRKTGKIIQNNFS
In short: as §1

[3] = target: T3, UniProt Q8VFM8
T3 sequence (whole entry): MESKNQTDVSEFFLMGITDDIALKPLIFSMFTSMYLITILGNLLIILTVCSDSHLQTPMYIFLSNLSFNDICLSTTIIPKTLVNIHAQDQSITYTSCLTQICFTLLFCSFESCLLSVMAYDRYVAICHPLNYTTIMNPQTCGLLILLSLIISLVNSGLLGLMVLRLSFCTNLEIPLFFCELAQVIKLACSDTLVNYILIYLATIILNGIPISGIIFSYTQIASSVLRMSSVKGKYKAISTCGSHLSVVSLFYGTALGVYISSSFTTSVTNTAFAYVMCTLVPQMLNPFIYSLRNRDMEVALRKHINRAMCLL
In short: as §1

[4] = target: T4, UniProt Q8VF24
T4 sequence (whole entry): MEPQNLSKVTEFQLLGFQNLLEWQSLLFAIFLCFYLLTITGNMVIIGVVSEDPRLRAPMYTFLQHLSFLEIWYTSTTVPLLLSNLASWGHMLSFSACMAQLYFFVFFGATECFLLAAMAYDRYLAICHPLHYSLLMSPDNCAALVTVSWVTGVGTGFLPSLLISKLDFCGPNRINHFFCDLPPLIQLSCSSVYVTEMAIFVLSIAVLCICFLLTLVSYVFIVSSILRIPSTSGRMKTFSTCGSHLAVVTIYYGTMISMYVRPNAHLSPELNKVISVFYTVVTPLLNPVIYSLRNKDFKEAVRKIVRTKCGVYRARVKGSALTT
In short: as §1

[5] = target: T5, UniProt Q8VF44
T5 sequence (whole entry): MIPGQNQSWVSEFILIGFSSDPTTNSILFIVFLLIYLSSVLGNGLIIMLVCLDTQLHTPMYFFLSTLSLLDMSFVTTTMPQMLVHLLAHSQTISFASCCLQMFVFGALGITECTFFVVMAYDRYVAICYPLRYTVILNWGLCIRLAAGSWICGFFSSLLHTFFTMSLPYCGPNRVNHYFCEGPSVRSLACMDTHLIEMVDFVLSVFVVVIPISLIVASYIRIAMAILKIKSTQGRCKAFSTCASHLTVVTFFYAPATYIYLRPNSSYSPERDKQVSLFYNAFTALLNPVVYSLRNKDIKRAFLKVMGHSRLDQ
In short: as §1

[6] = target: T6, UniProt Q8VFG6
T6 sequence (whole entry): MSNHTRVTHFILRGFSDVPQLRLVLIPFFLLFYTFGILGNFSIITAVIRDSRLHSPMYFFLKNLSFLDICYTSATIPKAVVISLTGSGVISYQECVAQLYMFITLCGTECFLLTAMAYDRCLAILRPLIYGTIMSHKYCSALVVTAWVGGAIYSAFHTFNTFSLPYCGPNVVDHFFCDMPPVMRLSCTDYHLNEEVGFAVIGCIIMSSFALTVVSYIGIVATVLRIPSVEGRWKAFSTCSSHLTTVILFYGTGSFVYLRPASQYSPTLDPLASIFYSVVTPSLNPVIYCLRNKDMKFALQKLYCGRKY
In short: as §1

SMILES	odorant receptor agonist call [1]	odorant receptor agonist call [2]	odorant receptor agonist call [3]	odorant receptor agonist call [4]	odorant receptor agonist call [5]	odorant receptor agonist call [6]
COc1nccnc1C	inactive	inactive	inactive			
O=C([O-])CCCCCCC(=O)[O-].[H+].[H+]	inactive	inactive	inactive			
CCOC(=O)C(C)C	inactive	inactive	inactive	inactive	inactive	inactive
CCC(C(=O)O)c1ccccc1 (configuration not stated)		inactive		inactive	inactive	inactive
CCCCCCC(=O)[O-].[H+]		inactive		inactive	inactive	inactive
O=C1Cc2ccccc2O1	inactive	inactive	inactive	inactive	active	inactive
CC(C)CCN	inactive	inactive	inactive			
CCCCOC(=O)C(C)OC(=O)CCC (configuration not stated)		inactive		inactive	inactive	inactive
Cc1occc1SSc1ccoc1C	inactive	inactive	inactive			
C=CC(=C)CCC=C(C)CCC=C(C)C	inactive	inactive	inactive			
CCCCCCCC(C)=O	inactive	inactive	inactive	inactive	inactive	inactive
CCC(=O)O	inactive	inactive	inactive	inactive	inactive	inactive
CCCC=O	inactive	inactive	inactive			
c1ccccc1	inactive	inactive	inactive	inactive	inactive	inactive
CC(=O)Oc1ccccc1	inactive	inactive	inactive	inactive	inactive	inactive
Cc1ccc(OC(=O)C(C)C)cc1	inactive	inactive	inactive			
CCCCCO		inactive		inactive	inactive	inactive
CC(C)=CCCC(C)=CCO	inactive	inactive	inactive	inactive	inactive	inactive
CCN(CC)CC	inactive	inactive	inactive			
CC(C)=C1CCC(C)CC1=O (configuration not stated)	inactive	inactive	inactive			
C=C(C)C1CCC(C)C(=O)C1 (configuration not stated)	inactive	active	inactive	inactive	inactive	inactive
CCCCCCCCCCO	inactive	inactive	inactive	inactive	inactive	inactive

Reference: the M2OR odorant receptor database
